Bioassay records deposited in PubChem BioAssay by Broad Institute.
The entries come from a sample that favours hits as a whole.
INS-1E rescue: INS-1E beta cell protection from cytokine death. INS-1E cytokine-induced death, ATP luminescence, 48 h; normalised: neutral wells 0, positive control 100. 20,000 tested, 0.1% active. protection from cytokine-induced ATP loss, % at 10 µM;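 active = mean replicate protection from cytokine-induced ATP loss at least 50% and at least 75% of replicates each reaching 50%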
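Assay system – rat INS-1E insulinoma cell line · Quantity – 8000 cells per well · Buffer or medium – RPMI without phenol red, 5% FBS · Schedule – 48 h co-treatment, 10 min post-lysis read · Technique – luminescent ATP assay (CellTiter-Glo)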
T cruzi HTS: inhibitors of intracellular Trypanosoma cruzi. intracellular Trypanosoma cruzi in host cells, plate reader. 22,000 tested, 4.9% active. AID 651903. activity score (inhibition), % at 5.01 µM; in the data active = activity score above about 55%;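 also: parasites and compound incubated about four days before reading; 0% = median of neutral control wells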
A1 apoptosis 2: compounds inhibiting A1, read as caspase activation; caspase activation, % (no concentration beside the values); 24,000 tested, under 10 active; MEF A1-2A-BIM cells, caspase-Glo luminescence, 3 h; percent of clofoctol response, DMSO zero; in the data active = caspase activation above about 5.9%
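Test system – A1-2A-BIM-expressing MEF cells · Input – 2500 cells/well · Medium – RPMI-1640 growth medium with 10% FBS · Compound dosing – 50 nL pinned compound · Timing – 3 h compound exposure at 37 °C · Technique – Caspase-Glo luminescence (DEVD substrate) · Evaluation – Caspase-3/7 activity from luminescence increase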
Starred values were filed as active, the others as inactive; . = no result shown.

SMILES	INS-1E rescue	T cruzi HTS	A1 apoptosis 2
C[C@@H]1CCCCO[C@H](CN(C)S(=O)(=O)c2ccc(Cl)cc2)[C@H](C)CN([C@H](C)CO)C(=O)c2cc(NS(=O)(=O)c3ccc(Cl)cc3)ccc2O1	.	.	-2
O=C(CCCCCC(=O)N/N=C/c1ccc2ccccc2n1)NO	.	.	-2
O=C(CCCCCC(=O)N/N=C/c1ccccn1)NO	.	.	0
C[C@H](CO)N1C[C@H](C)[C@H](CN(C)Cc2ccc(Oc3ccccc3)cc2)Oc2c(NS(=O)(=O)c3ccccc3)cccc2C1=O	-44	22	-2
Cc1ccc(S(=O)(=O)Nc2ccc3c(c2)C(=O)N([C@H](C)CO)C[C@@H](C)[C@H](CN(C)C(=O)Nc2ccccc2)OCCCC[C@H](C)O3)cc1	.	.	0
C[C@@H]1CN([C@H](C)CO)C(=O)Cc2cc(NC(=O)Nc3ccc4c(c3)OCO4)ccc2O[C@@H]1CN(C)Cc1ccc(-c2ccccc2)cc1	-29	62*	0
COc1ccc(COCC23N=C4SCc5ccccc5CN4[C@H](c4ccccc4O2)[C@H]3CO[Si](C)(C)C(C)(C)C)cc1	.	.	1
C[C@@H]1CCCCO[C@H](CN(C)C(=O)Nc2ccc(C(F)(F)F)cc2)[C@@H](C)CN([C@H](C)CO)C(=O)c2cc(NC(=O)C3CCCCC3)ccc2O1	-28	72*	.
COc1ccc(S(=O)(=O)Nc2ccc3c(c2)CC(=O)N([C@H](C)CO)C[C@H](C)[C@H](CN(C)Cc2ccc(-c4ccccc4)cc2)O3)cc1	-28	25	-1
C[C@@H]1CCCCO[C@H](CN(C)Cc2ccc(C(F)(F)F)cc2)[C@@H](C)CN([C@H](C)CO)C(=O)c2cc(NS(=O)(=O)c3ccc(F)cc3)ccc2O1	-10	56*	0
COc1ccc(S(=O)(=O)Nc2ccc3c(c2)CC(=O)N([C@@H](C)CO)C[C@@H](C)[C@@H](CN(C)Cc2ccc4c(c2)OCO4)O3)cc1	-4	4	0
COC(=O)CCCCCCC(=O)N/N=C/c1cn(Cc2ccccc2)c2ccccc12	0	5	.
Cc1ccsc1/C=N/NC(=O)c1cccc(C(=O)NO)c1	1	-16	-3
C[C@@H]1CN([C@@H](C)CO)C(=O)c2cccc(NC(=O)Nc3ccc(C(F)(F)F)cc3)c2O[C@@H]1CN(C)Cc1ccc(Cl)c(Cl)c1	-31	79*	0
C[C@H](CO)N1C[C@H](C)[C@H](CN(C)Cc2ccc(C(=O)Nc3ccccc3N)cc2)Oc2ccc(NS(=O)(=O)c3cccs3)cc2CC1=O	40	64*	0
O=C(O)CCCCCCC(=O)N/N=C/c1ccccc1[N+](=O)[O-]	-2	-3	-2
C[C@H](CO)N1C[C@H](C)[C@H](CN(C)C)Oc2c(NC(=O)CCCCCC(=O)Nc3ccccc3N)cccc2C1=O	17	-56	0
COc1ccc([C@@H]2C=C(C(=O)NCc3ccccc3)O[C@H](OCc3ccc(CO)cc3)C2)cc1	.	.	0
O=C(CCCCCC(=O)Nc1ccccc1O)N/N=C/c1ccc(Br)s1	-6	20	0
COc1ccc(/C=N/NC(=O)CCCCCC(=O)O)c(O)c1	3	-10	0
C[C@H](CO)N1C[C@H](C)[C@H](CN(C)Cc2ccc(C(F)(F)F)cc2)Oc2ccc(NC(=O)c3ccncc3)cc2CC1=O	-8	38	0
C[C@@H]1CN([C@H](C)CO)C(=O)Cc2cc(NC(=O)Nc3cccc4ccccc34)ccc2O[C@H]1CN(C)Cc1ccc(C(F)(F)F)cc1	-54	59*	0
C[C@H]1CN([C@@H](C)CO)C(=O)Cc2cc(NC(=O)Nc3cccc4ccccc34)ccc2O[C@@H]1CN(C)Cc1ccc(Cl)c(Cl)c1	-22	60*	.
COc1ccc(Br)c(/C=N/NC(=O)c2ccccc2O)c1	-15	-9	.
Cc1noc(C)c1NC(=O)N(C)C[C@@H]1Oc2c(NC(=O)Nc3ccccc3)cccc2C(=O)N([C@H](C)CO)C[C@@H]1C	8	11	.
SMILES	INS-1E rescue	T cruzi HTS	A1 apoptosis 2
C[C@@H]1CCCCO[C@H](CN(C)Cc2ccc(Cl)c(Cl)c2)[C@H](C)CN([C@@H](C)CO)C(=O)c2cc(NC(=O)Nc3ccc(C(F)(F)F)cc3)ccc2O1	.	.	-1
C[C@H](CO)N1C[C@H](C)[C@H](CN(C)Cc2ccc(-c3ccccc3)cc2)Oc2ccc(NC(=O)Nc3ccc4c(c3)OCO4)cc2C1=O	.	-7	-2
O=C(N/N=C/c1cc2ccccc2n1S(=O)(=O)c1ccccc1)c1ccccn1	-8	31	-1
C[C@H]1CN([C@@H](C)CO)C(=O)c2cccc(NC(=O)Nc3ccc(C(F)(F)F)cc3)c2O[C@@H]1CN(C)Cc1ccc(Oc2ccccc2)cc1	-34	30	1
C[C@@H]1CN([C@H](C)CO)C(=O)Cc2cc(NC(=O)Nc3ccc4c(c3)OCO4)ccc2O[C@H]1CN(C)Cc1ccc(Cl)c(Cl)c1	-13	68*	.
CC(=O)n1cc([C@H]2C=C(C(=O)N3CCN(C)CC3)O[C@@H](OCc3ccc(CO)cc3)C2)c2ccccc21	.	.	0
C[C@@H]1CN([C@H](C)CO)C(=O)c2cccc(NC(=O)NC3CCCCC3)c2O[C@H]1CN(C)CC1CCCCC1	-57	83*	-1
O=C(O)CCCCCCC(=O)N/N=C/c1ccc(O)cc1Br	3	-15	-1
COc1cc(/C=N/NC(=O)CCCCCCC(=O)Nc2ccccc2O)c(Br)cc1O	11	3	0
C[C@H](CO)N1C[C@H](C)[C@H](CN(C)C(=O)Nc2ccc3c(c2)OCO3)Oc2ncc(C#Cc3ccc(F)cc3)cc2C1=O	-3	-17	2
C[C@@H]1CCCCO[C@@H](CN(C)C(=O)Nc2ccc(C(F)(F)F)cc2)[C@@H](C)CN([C@H](C)CO)C(=O)c2cc(NS(=O)(=O)c3ccc(Cl)cc3)ccc2O1	-17	72*	.
C[C@H]1CN([C@@H](C)CO)C(=O)c2cccc(NC(=O)c3ccncc3)c2O[C@H]1CN(C)Cc1ccc(-c2ccccc2)cc1	-10	72*	2
COc1ccc(S(=O)(=O)Nc2ccc3c(c2)C(=O)N([C@@H](C)CO)C[C@H](C)[C@H](CN(C)Cc2ccc(Oc4ccccc4)cc2)O3)cc1	-48	74*	.
Cc1ccc(S(=O)(=O)Nc2ccc3c(c2)C(=O)N([C@H](C)CO)C[C@H](C)[C@@H](CN(C)Cc2ccc(-c4ccccc4)cc2)O3)cc1	-3	-23	.
COc1ccc(NC(=O)Nc2cccc3c2O[C@H](CN(C)Cc2ccc(C(=O)Nc4ccccc4N)cc2)[C@H](C)CN([C@@H](C)CO)C3=O)cc1	2	46	.
[N-]=[N+]=NCc1ccccc1C[C@]1(C(=O)NCC(O)CO)N=C(c2ccc(OCCCO)cc2)O[C@H]1c1ccccc1 (some centres undefined)	.	.	-1
COc1ccc(CN2C(C)Cc3cc(OC)c(OC)cc3C2C)cc1 (centres undefined)	.	.	1
C[C@@H]1CCCCO[C@@H](CN(C)C(=O)Nc2ccc(C(F)(F)F)cc2)[C@H](C)CN([C@@H](C)CO)C(=O)c2cc(NS(=O)(=O)c3ccc(F)cc3)ccc2O1	.	.	0
C[C@H]1CN([C@@H](C)CO)C(=O)c2cccc(NC(=O)c3nc4ccccc4s3)c2O[C@@H]1CN(C)S(=O)(=O)c1ccccc1	-13	73*	.
C[C@H]1CN([C@@H](C)CO)C(=O)c2cc(NS(=O)(=O)c3ccccc3)ccc2O[C@H]1CN(C)Cc1ccc(Cl)c(Cl)c1	.	52*	-1
O=C(NO)c1cccc(C(=O)N/N=C/c2cc3ccccc3n2S(=O)(=O)c2ccccc2)c1	-4	-23	.
